Data as given in ChEMBL document CHEMBL1123993, “2(1H)-quinolinones with cardiac stimulant activity. 1. Synthesis and biological activities of (six-membered heteroaryl)-substituted derivatives” (1988).

What was measured:
[1] = tested on: Canis familiaris; assay: Percentage increase in dP/dt maximum observed with 4-[4-[2-(1,1-dioxo-2-isothiazolidinyl)-ethyl]-[…] (50 ug/Kg) in dog; assay type: functional, Canis lupus familiaris
Summary of the method: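 Standard quinazoline inotrope given iv at 50 µg/kg to anesthetized dogs before each test compound. Left ventricular pressure recorded by Millar catheter via the carotid artery and differentiated to dP/dt max. Response expressed as % increase in dP/dt max; individual values taken from a typical test run.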

[2] = tested on: Canis familiaris; assay: Inotropic activity measured as % increase in dP/dt maximum in Anesthetized dog at the dose of 50 ug/Kg administered intravenously; assay type: functional, Canis lupus familiaris
Summary of the method: (§1)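 Anesthetized dogs. LVP recorded via Millar catheter passed into the left ventricle through the carotid artery, differentiated to dP/dt max. After 0.75 h equilibration, compound given iv in 0.9% saline 0.5 h after a standard quinazoline inotrope (50 µg/kg). Cycle repeated once control levels returned, at least 0.5 h between doses. Reported as % increase in dP/dt max; relative potency normalised by dose to the standard in the same dog.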

[3] = tested on: Canis familiaris; assay: Decrease in QA interval in Conscious dog (n=4) 1 hr after a dose of 1 mg / Kg was administered per orally; assay type: functional, Canis lupus familiaris; design: unit not given beside the values
Summary of the method: (§2)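 Conscious dogs (n = 4) given test substance as a solution by oral gavage. QA interval (ms from ECG R wave to arterial pressure pulse upstroke) recorded by computer every 0.16 h, from 0.5 h predose to 4 h postdose. Each time-point value is the mean of six consecutive 8-s sets. Reported as decrease from mean predose control.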

[4] = tested on: Canis familiaris; assay: Decrease in QA interval in Conscious dog(n=4) 3h after a dose of 1 mg/kg was administered per orally
[5] = tested on: Canis familiaris; assay: Decrease in QA interval in Conscious dog(n=4) 3h after a dose of 1 ug/kg was administered per orally; assay type: functional, Canis lupus familiaris; conditions: in the assay text read “1 mg/kg” for “1 ug/kg”; summary of the method: as §2
[6] = tested on: Canis familiaris; assay: Inotropic activity measured as % increase in dP/dt maximum in Anesthetized dog at the dose of 250 ug/Kg administered intravenously; assay type: functional, Canis lupus familiaris; summary of the method: as §1
[7] = tested on: Canis familiaris; assay: Decrease in QA interval in Conscious dog (n=4) 3h after a dose of 1 ug/Kg was administered per orally; assay type: functional, Canis lupus familiaris; conditions: in the assay text read “1 mg/Kg” for “1 ug/Kg”; summary of the method: as §2
[8] = tested on: Canis familiaris; assay: Decrease in QA interval in Conscious dog (n=4) 1 hr after a dose of 1 mg/Kg was administered per orally
[9] = tested on: Canis familiaris; assay: Inotropic activity measured as % increase in dP/dt maximum in Anesthetized dog at the dose of 12.5 ug/Kg administered intravenously; assay type: functional, Canis lupus familiaris; summary of the method: as §1
[10] = tested on: Canis familiaris; assay: Decrease in QA interval in Conscious dog (n=4) 1 hr after a dose of 0.5 mg / Kg was administered per orally; assay type: functional, Canis lupus familiaris; summary of the method: as §2
[11] = tested on: Canis familiaris; assay: Decrease in QA interval in Conscious dog(n=4) 3h after a dose of 1 mg/Kg was administered per orally; assay type: functional, Canis lupus familiaris; summary of the method: as §2
[12] = tested on: Canis familiaris; assay: Decrease in QA interval in Conscious dog (n=4) 1 hr after a dose of 2 mg/Kg was administered per orally; assay type: functional, Canis lupus familiaris; summary of the method: as §2
[13] = tested on: Canis familiaris; assay: Decrease in QA interval in Conscious dog(n=4) 3h after a dose of 2 mg/Kg was administered per orally; assay type: functional, Canis lupus familiaris; summary of the method: as §2
[14] = tested on: Canis familiaris; assay: Inotropic activity measured as % increase in dP/dt maximum in Anesthetized dog at the dose of 25 ug/Kg administered intravenously; assay type: functional, Canis lupus familiaris; summary of the method: as §1
[15] = tested on: Canis familiaris; assay: Decrease in QA interval in Conscious dog (n=4) 1 hr after a dose of 0.25 mg/Kg was administered per orally; assay type: functional, Canis lupus familiaris; summary of the method: as §2
[16] = tested on: Canis familiaris; assay: Decrease in QA interval in Conscious dog (n=4) 3h after a dose of 0.25 mg/Kg was administered per orally; assay type: functional, Canis lupus familiaris; summary of the method: as §2

| SMILES | Relative potency [1] | dP/dt [2] | also measured |
| --- | --- | --- | --- |
| Oc1ccc2cc(-c3cncnc3)ccc2n1 | 1.1 | 44% | Decrease [3]: 3; Decrease [4]: 1 |
| CSc1cc(-c2ccc(C)nc2C)cc2ccc(O)nc12 | 0.5 | 20 | – |
| Cc1ccncc1-c1ccc2nc(O)ccc2c1 | 1.3 | 21% | – |
| Oc1ccc2ccc(-c3cccnc3)cc2n1 | 0.2 | 6% | – |
| COc1ccc(-c2ccc3nc(O)ccc3c2)cn1 | 0.3 | 11% | – |
| CCc1cc(-c2ccc(C)nc2C)cc2ccc(O)nc12 | 1 | 35% | – |
| Cc1ccc(-c2cc(C(C)C)c3nc(O)ccc3c2)c(C)n1 | 0.4 | 16% | – |
| Oc1ccc2cc(-c3ncccn3)ccc2n1 | 0.7 | 28% | Decrease [3]: 4; Decrease [5]: 4 |
| Cc1ccc(-c2cc(Br)c3nc(O)ccc3c2)c(C)n1 | 0.7 | 41% | – |
| Cc1ccc(-c2ccc3c(c2)CCC(=O)N3)c(C)n1 | 0.8 | 32% | – |
| COc1cc(-c2ccc(C)nc2C)cc2ccc(O)nc12 | 0.4 | 11% | – |
| Cc1cc2nc(O)ccc2cc1-c1cccnc1 | 0.2 | – | dP/dt [6]: 51% |
| O=[N+]([O-])c1cc2cc(-c3cccnc3)ccc2nc1O | 0.6 | 39% | – |
| O=C1CCc2cc(-c3cccnc3)ccc2N1 | 1.1 | 41% | Decrease [7]: 7; Decrease [8]: 10 |
| Cc1cc(-c2cccnc2)cc2ccc(O)nc12 | 9 | – | dP/dt [9]: 112%; Decrease [10]: 16; Decrease [5]: 20 |
| Cc1ccc(-c2cc(C)c3nc(O)ccc3c2)c(C)n1 | 4.3 | – | dP/dt [9]: 43%; Decrease [3]: 21; Decrease [4]: 19 |
| Oc1ccc2c(-c3cccnc3)cccc2n1 | 0.9 | 44% | Decrease [3]: 9; Decrease [5]: 4 |

| SMILES | Relative potency [1] | dP/dt [2] | also measured |
| --- | --- | --- | --- |
| Cc1cc(O)nc2ccc(-c3cccnc3)cc12 | 0.7 | 39% | – |
| Nc1cc2cc(-c3cccnc3)ccc2nc1O | 0.9 | 63% | – |
| Cc1ccc(-c2ccc3nc(O)ccc3c2)cn1 | 1.3 | 46% | – |
| Oc1ccc2cc(-c3ccncn3)ccc2n1 | 1.2 | 38% | Decrease [3]: 6; Decrease [5]: 2 |
| Cc1ccc(-c2ccc3nc(O)ccc3c2)c(C)n1 | 1.4 | 37% | Decrease [3]: 6; Decrease [5]: 5 |
| Nc1ccc(-c2ccc3nc(O)ccc3c2)cn1 | 0.8 | 30% | – |
| Cc1ncccc1-c1ccc2nc(O)ccc2c1 | 1.7 | 74% | – |
| Oc1ccc2cc(-c3ccncc3)ccc2n1 | 0.9 | 51% | Decrease [3]: 13; Decrease [11]: 8 |
| Oc1ccc2cc(-c3cccnn3)ccc2n1 | 0.7 | 32% | Decrease [3]: 8; Decrease [5]: 5 |
| Cc1ccc(-c2cc(O)c3nc(O)ccc3c2)c(C)n1 | <0.1 | 19% | – |
| Oc1ccc2cc(-c3ccnnc3)ccc2n1 | 1.3 | 43% | – |
| N#Cc1cc2cc(-c3cccnc3)ccc2nc1O | 0.9 | 46% | – |
| Oc1ccc2cc(-c3ccccn3)ccc2n1 | 0.3 | – | dP/dt [6]: 62%; Decrease [12]: 2; Decrease [13]: 1 |
| Oc1ccc2cc(-c3cccnc3)ccc2n1 | 1.3 | 54% | Decrease [3]: 14; Decrease [11]: 7 |
| CSc1ccc(C(=O)c2[nH]c(=O)[nH]c2C)cc1 [ENOXIMONE] | 0.013 | – | dP/dt [6]: 32% |
| Cc1[nH]c(=O)c(C#N)cc1-c1ccncc1 [MILRINONE] | 1.6 | – | dP/dt [14]: 46%; Decrease [15]: 13; Decrease [16]: 7 |
